Experiment [1] is described as follows: hit retest on RPL19A-GFP reporter strain – cell-based, S. cerevisiae, flow cytometry, cherry picks, mother/daughter gates, confirmation (AID 2270;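 active means GFP response below 50% of the DMSO control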). The note with it: 3 h, at 10 µM, stronger effect = lower value, 100 = same GFP as DMSO wells.
A short description of experiment [2]: yeast TOR pathway reporter LAP4-GFP change – cell-based, cherry picks, flow cytometry, mother/daughter gates, confirmation (AID 2271;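 active means GFP response above 150% of the DMSO control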;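 further: ratio of sample to DMSO plate mean so 100% equals DMSO level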). The settings on record: S. cerevisiae LAP4-GFP strain, 3 h, at 10 µM, stronger effect = higher value, 100 means same as DMSO control. In short, it runs like this: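 Material: Alexa 633-stained baker's yeast GFP-fusion strain; Compound dosing: single test-compound dose, 10 µM final; Incubation: 30 °C, 3 h compound incubation, rotating; Detection: HT flow cytometry, GFP fluorescence channel; Control set: positive rapamycin (400 ng/mL), negative DMSO.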

Experiment [3] is described as follows: TOR pathway reporter MEP2-GFP, retest of hits – S. cerevisiae, flow cytometry GFP, cherry picks, confirmation (AID 2272;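 active means GFP response above 150% of the DMSO control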;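 further: ratio of well signal to plate DMSO mean so 100% equals DMSO level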). The settings on record: S. cerevisiae MEP2-GFP strain, 3 h, at 10 µM, stronger effect = higher value. A general note: A flow cytometer gives signals particle by particle.
Experiment [4] in a line: yeast AGP1-GFP fluorescence change, single-dose – cell-based, flow cytometry, S. cerevisiae, cherry picks, confirmation (AID 2273).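 Further: median GFP channel fluorescence over the whole cell population gate.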 The note with it: S. cerevisiae AGP1-GFP strain, 3 h, at 10 µM.
The nature of experiment [5]: TOR pathway CIT2 reporter hit retest – S. cerevisiae, GFP fusion, cherry picks, mother/daughter gates, confirmation (AID 2274). The settings on record: S. cerevisiae CIT2-GFP strain, flow cytometry, 3 h, at 10 µM, stronger effect = higher value.
Where [6] appears, read: measured here: daughter cell gate.
[7] abbreviates: measured here: mother cell gate.
Setting [8] is: measured here: daughter cell gate response.
[9] abbreviates: measured here: mother cell gate response.

Calls of active or inactive are those of the source.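 How the source made its calls, unless noted: active means GFP response above 150% of the DMSO level; inconclusive means fewer than 70 events counted for a yeast strain; inactive means the rest.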

This passage reports GFP response vs DMSO, GFP response relative to DMSO and GFP response, % of DMSO results from PubChem BioAssay.

For the compound `O=C(c1ccccc1[N+](=O)[O-])n1cnc2ccccc21`, the GFP response vs DMSO is 100% (inactive) in experiment [1], 101% in experiment [1] (setting [6]), 100% in experiment [1] (setting [7]) and 94.4% (inactive) in experiment [3]. Moreover, the GFP response relative to DMSO is 96.1% (inactive) in experiment [2], 98.2% in experiment [2] (setting [8]) and 96.2% in experiment [2] (setting [9]). The GFP response, % of DMSO in experiment [4] is 87.1% (inactive); in experiment [5] it was 117% (inactive); in experiment [5] (setting [6]), 110%; in experiment [5] (setting [7]) it was 119%.

`NC(N)=N/N=C/c1ccc(OCc2ccc(Cl)cc2Cl)cc1`: the GFP response vs DMSO in experiment [1] is 88.9% (inactive); in experiment [1] (setting [6]), 82.8%; in experiment [1] (setting [7]), 87.2%; in experiment [3], 105% (inactive). Also, the results for the GFP response relative to DMSO in experiment [2], in experiment [2] (setting [8]) and in experiment [2] (setting [9]) were 115% (inactive), 106% and 121%, respectively. The GFP response, % of DMSO in experiment [4] is 99.1% (inactive); in experiment [5], 85.5% (inactive); in experiment [5] (setting [6]), 80.7%; in experiment [5] (setting [7]) it was 84.3%.

As for `O=C(COC(=O)c1cccs1)Nc1nc(-c2ccccc2)cs1`, the GFP response vs DMSO was 97% (inactive) in experiment [1], 95.6% in experiment [1] (setting [6]), 98.4% in experiment [1] (setting [7]) and 96.2% (inactive) in experiment [3]. Moreover, the values for the GFP response relative to DMSO in experiment [2], in experiment [2] (setting [8]) and in experiment [2] (setting [9]) were 99.2% (inactive), 99.2% and 99.3%, respectively. The GFP response, % of DMSO in experiment [4] is 99.1% (inactive); in experiment [5], 99.7% (inactive); in experiment [5] (setting [6]), 99.1%; in experiment [5] (setting [7]), 96.1%.

On to `[O-][n+]1cccc2c(Br)cc(Br)c(O)c21`, for which the GFP response vs DMSO in experiment [1] is 98.2% (inactive); in experiment [1] (setting [6]), 99.6%; in experiment [1] (setting [7]), 95.6%; in experiment [3], 178% (active). Besides, the GFP response relative to DMSO in experiment [2] was 258% (active); in experiment [2] (setting [8]), 215%; in experiment [2] (setting [9]) it was 251%. Further, the GFP response, % of DMSO was 112% (inactive) in experiment [4], 101% (inactive) in experiment [5], 103% in experiment [5] (setting [6]) and 95.7% in experiment [5] (setting [7]).

As to `Cc1c(CC(C)C)nc(N)c(C#N)c1-c1ccccc1`, the GFP response vs DMSO in experiment [1] was 98.4% (inactive); in experiment [1] (setting [6]) it was 99.8%; in experiment [1] (setting [7]), 99.7%; in experiment [3] it was 102% (inactive). The GFP response relative to DMSO was 94.2% (inactive) in experiment [2], 89.3% in experiment [2] (setting [8]) and 92.6% in experiment [2] (setting [9]). Besides, the GFP response, % of DMSO in experiment [4] was 98.7% (inactive); in experiment [5], 102% (inactive); in experiment [5] (setting [6]), 102%; in experiment [5] (setting [7]), 100%.

On to `O=C(O/N=C(\c1ccccc1)c1ccncc1)c1ccccc1Cl`, for which the GFP response vs DMSO is 77% (inactive) in experiment [1], 74.3% in experiment [1] (setting [6]), 79.7% in experiment [1] (setting [7]) and 91% (inactive) in experiment [3]. Also, the GFP response relative to DMSO was 119% (inactive) in experiment [2], 118% in experiment [2] (setting [8]) and 123% in experiment [2] (setting [9]). Moreover, the GFP response, % of DMSO in experiment [4] is 91.8% (inactive); in experiment [5], 68.1% (inactive); in experiment [5] (setting [6]) it was 69.2%; in experiment [5] (setting [7]) it was 69.2%.

Regarding `Oc1ccc(-c2nc3ccccn3c2NCc2ccco2)cc1`, the GFP response vs DMSO in experiment [1] is 96.8% (inactive); in experiment [1] (setting [6]), 98.4%; in experiment [1] (setting [7]), 97.1%; in experiment [3] it was 102% (inactive). Moreover, the GFP response relative to DMSO in experiment [2] was 101% (inactive); in experiment [2] (setting [8]) it was 99.2%; in experiment [2] (setting [9]), 99.3%. The GFP response, % of DMSO is 96.2% (inactive) in experiment [4], 103% (inactive) in experiment [5], 105% in experiment [5] (setting [6]) and 101% in experiment [5] (setting [7]).

With `Cc1nnc(NC(=O)c2nc(S(=O)(=O)Cc3ccccc3)ncc2Cl)s1`, the GFP response vs DMSO is 95.1% (inactive) in experiment [1], 96.7% in experiment [1] (setting [6]), 93.7% in experiment [1] (setting [7]) and 99.3% (inactive) in experiment [3]. Also, the figures for the GFP response relative to DMSO in experiment [2], in experiment [2] (setting [8]) and in experiment [2] (setting [9]) were 96.5% (inactive), 99% and 98.4%, respectively. Besides, the GFP response, % of DMSO in experiment [4] is 103% (inactive); in experiment [5], 104% (inactive); in experiment [5] (setting [6]), 103%; in experiment [5] (setting [7]), 104%.

Turning to `CCS(=O)(=O)Nc1cccc(C2=NN(S(C)(=O)=O)C(c3ccccc3)C2)c1` (stereo not drawn), the GFP response vs DMSO was 100% (inactive) in experiment [1], 101% in experiment [1] (setting [6]), 100% in experiment [1] (setting [7]) and 120% (inactive) in experiment [3]. Further, the GFP response relative to DMSO was 110% (inactive) in experiment [2], 105% in experiment [2] (setting [8]) and 112% in experiment [2] (setting [9]). The GFP response, % of DMSO was 112% (inactive) in experiment [4], 111% (inactive) in experiment [5], 112% in experiment [5] (setting [6]) and 110% in experiment [5] (setting [7]).

Turning to `COc1ccccc1CNC(=O)CS(=O)Cc1nc(-c2ccc(OC)c(OC)c2)oc1C` (stereo not drawn), the GFP response vs DMSO in experiment [1] is 97.2% (inactive); in experiment [1] (setting [6]), 97.4%; in experiment [1] (setting [7]) it was 98%; in experiment [3], 105% (inactive). Moreover, the GFP response relative to DMSO is 96.7% (inactive) in experiment [2], 97.6% in experiment [2] (setting [8]) and 96.1% in experiment [2] (setting [9]). The GFP response, % of DMSO in experiment [4] was 97.6% (inactive); in experiment [5], 104% (inactive); in experiment [5] (setting [6]) it was 108%; in experiment [5] (setting [7]), 103%.

As for `C=CCOc1cccc(C(=O)/C=C2/C(=O)Nc3ccccc32)c1`, the GFP response vs DMSO was 102% (inactive) in experiment [1], 97.9% in experiment [1] (setting [6]), 98.8% in experiment [1] (setting [7]) and 112% (inactive) in experiment [3]. For the same compound, the GFP response relative to DMSO in experiment [2] is 114% (inactive); in experiment [2] (setting [8]) it was 107%; in experiment [2] (setting [9]), 117%. The GFP response, % of DMSO in experiment [4] was 105% (inactive); in experiment [5], 102% (inactive); in experiment [5] (setting [6]), 103%; in experiment [5] (setting [7]), 98.1%.

With `O=S(=O)(c1ccc(Oc2ccccc2)cc1)N1CCOCC1`, the GFP response vs DMSO was 98.2% (inactive) in experiment [1], 98.4% in experiment [1] (setting [6]), 98.2% in experiment [1] (setting [7]) and 100% (inactive) in experiment [3]. Also, the figures for the GFP response relative to DMSO in experiment [2], in experiment [2] (setting [8]) and in experiment [2] (setting [9]) were 96.2% (inactive), 95.6% and 97.2%, respectively. Besides, the GFP response, % of DMSO in experiment [4] was 94.1% (inactive); in experiment [5], 93.9% (inactive); in experiment [5] (setting [6]), 94.8%; in experiment [5] (setting [7]), 94.4%.

Regarding `CCOC(=O)/C(=C\c1cn(C)c2ccccc12)[N+](=O)[O-]`, the GFP response vs DMSO in experiment [1] is 98.2% (inactive); in experiment [1] (setting [6]), 93.4%; in experiment [1] (setting [7]) it was 93.6%; in experiment [3] it was 111% (inactive). Further, the values for the GFP response relative to DMSO in experiment [2], in experiment [2] (setting [8]) and in experiment [2] (setting [9]) were 204% (active), 163% and 202%, respectively. For the same compound, the GFP response, % of DMSO in experiment [4] is 84.2% (inactive); in experiment [5], 86.9% (inactive); in experiment [5] (setting [6]), 88.1%; in experiment [5] (setting [7]) it was 76%.
